Experimental data: ChEMBL document CHEMBL1138814, “Synthesis, antiviral activity, and mode of action of some 3-substituted 2,5,6-trichloroindole 2'- and 5'-deoxyribonucleosides” (J Med Chem, 2004)
pIC50: −log10 of the molar value.

Key:
[1] = Inhibitory concentration required against herpes simplex virus type-1 (HSV-1) expressed in BSC-1 cells was determined by ELISA assay; assay type: functional, cell-based, Cercopithecidae
Method in brief: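 BSC-1 cells (10 000/well, MEM(E) with 10% calf serum) were incubated overnight. Drug (quadruplicate) and HSV-1 at 100 pfu/well were then added, followed by 3 days at 37 °C. Plates were blocked and probed with HRP-conjugated rabbit anti-HSV-1 antibody, developed with TMB and stopped with H2SO4, with absorbance read at 450 and 570 nm. Percent absorbance reduction versus no drug was regressed against log concentration to give IC50.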

[2] = system: HFF; test: Inhibitory concentration required against human cytomegalovirus (HCMV) expressed in HFF cells was determined by plaque reduction assay; assay type: functional, cell-based
Method in brief: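 HCMV Towne strain at about 100 pfu/cm² was adsorbed onto HFF monolayers. Compounds from 10 mg/mL DMSO stocks were diluted in growth medium and added at four to eight concentrations in duplicate wells. After 7–10 days at 37 °C, cells were fixed and stained with crystal violet and plaques counted microscopically. Percent plaque reduction versus no drug was regressed against log concentration to give IC50.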

[3] = system: HFF; test: Cytotoxicity produced in stationary HFF cells was determined by microscopic inspection of uninfected cells; assay type: functional, cell-based; conditions: Homo sapiens
Method in brief: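 Cytotoxicity was scored visually by microscopy on stationary HFF cells not affected by virus, at the time of HCMV plaque enumeration, in duplicate wells. IC50 came from linear regression of percent inhibition against log concentration.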

[4] = Cytotoxicity against KB cells was determined by crystal violet staining and spectrophotometric quantitation of dye eluted from stained cells; assay type: functional, cell-based; conditions: Homo sapiens
Method in brief: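 KB cells were seeded at 3000–5000 per well and incubated overnight. Compound was added at six to eight concentrations for 48 h at 37 °C in CO2, covering two population doublings. Cells were fixed in 95% ethanol and stained with 0.1% crystal violet, and the dye was eluted with acidified ethanol and read at 570 nm. IC50 came from regression of percent inhibition against log concentration.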

[5] = system: HFF; test: Inhibitory concentration required against human cytomegalovirus (HCMV) wild type expressed in HFF cells was determined by plaque reduction assay; assay type: functional, cell-based
Method in brief: (§1)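 HFF monolayers in 24-well dishes were infected with about 100 pfu HCMV per cm² (wild type Towne; mutant strains carry UL56, UL89 or UL56 + UL89 mutations). After adsorption, drug from 10 mg/mL DMSO stock was diluted in medium and added at four to eight concentrations in duplicate wells. Cells were held 7–10 days at 37 °C, then crystal-violet stained and plaques counted against no-drug controls. IC50 came from linear regression of % inhibition versus log10 concentration, averaged over two experiments.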

[6] = system: HFF; test: Inhibitory concentration required against human cytomegalovirus (HCMV) D10 strain (UL89 mutant gene) expressed in HFF cells was determined by plaque reduction assay; assay type: functional, cell-based; method in brief: as §1
[7] = system: HFF; test: Inhibitory concentration required against human cytomegalovirus (HCMV) r56 strain (UL56 mutant gene) expressed in HFF cells was determined by plaque reduction assay; assay type: functional, cell-based; method in brief: as §1
[8] = system: HFF; test: Inhibitory concentration required against human cytomegalovirus (HCMV) C4 strain (UL56 + UL89 mutant gene) expressed in HFF cells was determined by plaque reduction assay; assay type: functional, cell-based; method in brief: as §1

| Structure (SMILES) | pIC50 [1] | pIC50 [2] | pIC50 [3] | pIC50 [4] | pIC50 [5] | pIC50 [6] | pIC50 [7] | pIC50 [8] |
| --- | --- | --- | --- | --- | --- | --- | --- | --- |
| N#Cc1c(Cl)n(C2O[C@H](CF)[C@@H](O)C2O)c2cc(Cl)c(Cl)cc12 (single isomer, unassigned) | 4.40 | 5.57 | 4.49 | 4.30 | – | – | – | – |
| CC(=O)c1c(Cl)n([C@H]2C[C@H](O)[C@@H](CO)O2)c2cc(Cl)c(Cl)cc12 | 5.10 | 6.52 | < 4.00 | 3.40 | 6.66 | 6.12 | 5.74 | 5.68 |
| [N-]=[N+]=NC[C@H]1OC(n2c(Cl)c(C=O)c3cc(Cl)c(Cl)cc32)C(O)[C@@H]1O (single isomer, unassigned) | 5.00 | 6.49 | 4.49 | 4.60 | – | – | – | – |
| Nc1nc2c(ncn2COC(CO)CO)c(=O)[nH]1 [GANCICLOVIR] | 5.46 | – | < 4.00 | < 4.00 | 5.92 | 5.92 | 5.92 | 5.60 |
| OC[C@H]1O[C@@H](n2c(Cl)nc3cc(Cl)c(Cl)cc32)C[C@@H]1O | – | 4.70 | < 4.00 | – | – | – | – | – |
| O=Cc1c(Cl)n(C2O[C@H](CF)[C@@H](O)C2O)c2cc(Cl)c(Cl)cc12 (single isomer, unassigned) | 4.70 | 6.22 | 4.49 | 4.70 | – | – | – | – |
| COc1c(C#N)c2cc(Cl)c(Cl)cc2n1[C@H]1C[C@H](O)[C@@H](CO)O1 | 4.05 | 4.17 | < 4.00 | < 4.00 | – | – | – | – |
| OC[C@H]1O[C@@H](n2c(Cl)c(-c3ccco3)c3cc(Cl)c(Cl)cc32)C[C@@H]1O | 4.70 | 5.44 | 5.49 | 4.30 | – | – | – | – |
| CC(=O)c1c(Br)n([C@H]2C[C@H](O)[C@@H](CO)O2)c2cc(Cl)c(Cl)cc12 | < 4.00 | 6.47 | < 4.00 | < 4.00 | – | – | – | – |
| N#Cc1c(Cl)n([C@H]2C[C@H](O)[C@@H](CO)O2)c2cc(Cl)c(Cl)cc12 | 4.46 | 6.52 | 4.49 | 4.22 | – | – | – | – |
| C[C@H]1OC(n2c(Cl)c(C=O)c3cc(Cl)c(Cl)cc32)C(O)[C@@H]1O (single isomer, unassigned) | 4.70 | 6.52 | 4.49 | 4.60 | – | – | – | – |
| OC[C@H]1O[C@@H](n2c(Cl)nc3cc(Cl)c(Cl)cc32)C(O)[C@@H]1O (single isomer, unassigned) | 3.99 | – | – | 3.68 | – | – | – | – |
| COc1c(C=O)c2cc(Cl)c(Cl)cc2n1[C@H]1C[C@H](O)[C@@H](CO)O1 | < 4.00 | < 4.00 | 4.00 | 4.70 | – | – | – | – |
| OC[C@H]1O[C@@H](n2c(Br)nc3cc(Cl)c(Cl)cc32)C(O)[C@@H]1O (single isomer, unassigned) | 3.89 | – | – | < 4.00 | 6.00 | 4.92 | 5.17 | 4.54 |
| CC(=O)OC[C@H]1OC(n2c(Cl)c(C=O)c3cc(Cl)c(Cl)cc32)C(O)[C@@H]1O (single isomer, unassigned) | – | – | – | – | 6.66 | 6.06 | 5.80 | 5.48 |
| CC(=O)c1c(Cl)n(C2O[C@H](CO)[C@@H](O)C2O)c2cc(Cl)c(Cl)cc12 (single isomer, unassigned) | – | – | – | – | 6.59 | 6.14 | 5.92 | 5.21 |
| C[C@H]1OC(n2c(Cl)nc3cc(Cl)c(Cl)cc32)C(O)[C@@H]1O (single isomer, unassigned) | – | 6.44 | 4.00 | – | – | – | – | – |
| OC[C@H]1O[C@@H](n2c(Cl)c(-c3ccsc3)c3cc(Cl)c(Cl)cc32)C[C@@H]1O | 4.70 | 4.42 | 4.49 | 4.30 | – | – | – | – |
| O=Cc1c(Cl)n(C2O[C@H](CO)[C@@H](O)C2O)c2cc(Cl)c(Cl)cc12 (single isomer, unassigned) | 4.40 | – | – | 4.35 | 6.34 | 6.06 | 5.74 | 5.32 |
| C[C@H]1OC(n2c(Cl)c(C#N)c3cc(Cl)c(Cl)cc32)C(O)[C@@H]1O (single isomer, unassigned) | 4.49 | 6.72 | 4.49 | 4.40 | – | – | – | – |
| N#Cc1c(Cl)n(C2O[C@H](CN=[N+]=[N-])[C@@H](O)C2O)c2cc(Cl)c(Cl)cc12 (single isomer, unassigned) | 4.82 | 5.52 | < 4.00 | 4.22 | – | – | – | – |
| N#Cc1c(Cl)n(C2O[C@H](CO)[C@@H](O)C2O)c2cc(Cl)c(Cl)cc12 (single isomer, unassigned) | < 4.00 | – | – | 4.46 | – | – | – | – |
